# In ChEMBL document CHEMBL1124381, “Studies on angiotensin converting enzyme inhibitors. 4. Synthesis and angiotensin converting enzyme inhibitory activities of 3-acyl-1-alkyl-2-oxoimidazolidine-4-carboxylic acid derivatives” (J Med Chem, 1989):
# Where “and” joins values, the source holds several entries; their conditions need not be identical. Identical values can stand only once.
# Assays:
# Rattus norvegicus [1] = test: Maximum inhibitory effect on Angiotensin I induced pressor responses in anesthetized normotensive rats with 10 ug/kg dose of compound given intra venously; type: functional
# Rattus norvegicus [2] = test: Maximum inhibitory effect of on Angiotensin I induced pressor responses in anesthetized normotensive rats with 1.0 mg/Kg dose of compound given perorally; type: functional; details: po
# Summary of the method: (§1)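 Male Wistar slc rats, 300-400 g, anesthetized, fasted 18-20 h. Drug given orally in distilled water once a constant angiotensin I pressor rise was confirmed. […] ID50 from a linear regression curve. Maximum inhibition reported.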
# Rattus norvegicus [3] = species: Rattus norvegicus; test: Change in systolic blood pressure; type: functional, Artery
# Summary of the method: (§2)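 Male NCrj SHRs, 18-22 weeks old, about 350 g, baseline systolic pressure 180-200 mmHg, fasted 18-20 h. Drug given orally in distilled water at 1, 2, 5 or 10 mg/kg; vehicle 4 mL/kg. Systolic pressure by tail plethysmograph. Initial value, maximum, time of maximum, change and duration of significant fall recorded; mean ± SE.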
# Rattus norvegicus [4] = species: Rattus norvegicus; test: The duration time of the hypotensive effect showing statistically significant difference from initial value was determined; type: functional; summary of the method: as §2
# Rattus norvegicus [5] = test: Maximum inhibitory effect of on Angiotensin I induced pressor responses in anesthetized normotensive rats with 0.2 mg/Kg dose of compound given perorally; type: functional; details: po; summary of the method: as §1
# Rattus norvegicus [6] = test: Maximum inhibitory effect of on Angiotensin I induced pressor responses in anesthetized normotensive rats with 0.5 mg/Kg dose of compound given perorally; type: functional; details: po; summary of the method: as §1
# Rattus norvegicus [7] = test: Initial systolic blood pressure in spontaneously hypertensive rats after administration of 10 mg/kg of compound perorally; type: functional, Artery; details: route oral; summary of the method: as §2
# Rattus norvegicus [8] = test: Initial systolic blood pressure in spontaneously hypertensive rats after administration of 1 mg/kg of compound perorally; type: functional, Artery; details: route oral; summary of the method: as §2
# Rattus norvegicus [9] = test: Initial systolic blood pressure in spontaneously hypertensive rats after administration of 2 mg/kg of compound perorally; type: functional, Artery; details: route oral; summary of the method: as §2
# Rattus norvegicus [10] = test: Initial systolic blood pressure in spontaneously hypertensive rats after administration of 5 mg/kg of compound perorally; type: functional, Artery; details: route oral; summary of the method: as §2
# Rattus norvegicus [11] = test: The time required for the maximal fall in blood pressure after administration of the compound; type: functional; summary of the method: as §2
# Rattus norvegicus [12] = species: Rattus norvegicus; test: Inhibitory effect of on Angiotensin I induced pressor responses in normotensive rats when given perorally; type: functional; details: po, read-out: ID50 (the source's name); summary of the method: as §1
# Rattus norvegicus [13] = test: Maximum inhibitory effect on Angiotensin I induced pressor responses in anesthetized normotensive rats with 0.2 mg/Kg dose of compound given perorally; type: functional; details: po; summary of the method: as §1
# Rattus norvegicus [14] = test: Maximum inhibitory effect on Angiotensin I induced pressor responses in anesthetized normotensive rats with 0.5 mg/Kg dose of compound given perorally; type: functional; details: po; summary of the method: as §1
# Rattus norvegicus [15] = test: Maximum inhibitory effect on Angiotensin I induced pressor responses in anesthetized normotensive rats with 1.0 mg/Kg dose of compound given perorally; type: functional; details: po; summary of the method: as §1
# Rattus norvegicus [16] = species: Rattus norvegicus; test: Inhibitory effect on Angiotensin I induced pressor responses in normotensive rats when given perorally; type: functional; details: po, read-out: ID50 (the source's name); summary of the method: as §1
# Rattus norvegicus [17] = test: Maximum effect on systolic blood pressure in spontaneously hypertensive rats after administration of 10 mg/kg of compound perorally; type: functional, Artery; details: route oral; summary of the method: as §2
# Rattus norvegicus [18] = test: Maximum effect on systolic blood pressure in spontaneously hypertensive rats after administration of 1 mg/kg of compound perorally; type: functional, Artery; details: route oral; summary of the method: as §2
# Rattus norvegicus [19] = test: Maximum effect on systolic blood pressure in spontaneously hypertensive rats after administration of 2 mg/kg of compound perorally; type: functional, Artery; details: route oral; summary of the method: as §2
# Rattus norvegicus [20] = test: Maximum effect on systolic blood pressure in spontaneously hypertensive rats after administration of 5 mg/kg of compound perorally; type: functional, Artery; details: route oral; summary of the method: as §2
# Rattus norvegicus [21] = test: Maximum inhibitory effect on Angiotensin I induced pressor responses in anesthetized normotensive rats with 10 ug/kg dose of compound given intravenously; type: functional; details: iv
structure (smiles),measurement,setting,value
C[C@H](N[C@@H](CCc1ccccc1)C(=O)O)C(=O)N1C(=O)N(Cc2ccccc2)C[C@H]1C(=O)O,inhibition in vivo at 0.01 mg/kg,Rattus norvegicus [1],39%
CCCCCCCC[C@H](N[C@@H](C)C(=O)N1C(=O)N(C)C[C@H]1C(=O)O)C(=O)O,inhibition in vivo at 0.01 mg/kg,Rattus norvegicus [1],53.4%
same,inhibition in vivo at 1 mg/kg,Rattus norvegicus [2],18.4%
CCCCCCCC[C@H](N[C@@H](C)C(=O)N1C(=O)N(Cc2ccccc2)C[C@H]1C(=O)O)C(=O)O,inhibition in vivo at 0.01 mg/kg,Rattus norvegicus [1],41%
CCCCCCCC[C@H](N[C@@H](C)C(=O)N1C(=O)N(C)C[C@H]1C(=O)O)C(=O)OCC,inhibition in vivo at 1 mg/kg,Rattus norvegicus [2],56.2%
CCOC(=O)[C@H](CCc1ccccc1)N[C@@H](C)C(=O)N1C(=O)N(C)C[C@H]1C(=O)O,Change,Rattus norvegicus [3],-25 [middle of 4 runs]
same,Duration,Rattus norvegicus [4],>9 h
same,inhibition in vivo at 0.2 mg/kg,Rattus norvegicus [5],52%
same,inhibition in vivo at 0.5 mg/kg,Rattus norvegicus [6],62.7%
same,Systolic blood pressure,Rattus norvegicus [7],192 mmHg
same,Systolic blood pressure,Rattus norvegicus [8]; 1 mg/kg,190 mmHg and 190.8 mmHg
same,Systolic blood pressure,Rattus norvegicus [9]; 2 mg/kg,165.8 mmHg and 192.5 mmHg
same,Systolic blood pressure,Rattus norvegicus [10]; 5 mg/kg,191.4 mmHg and 164.3 mmHg
same,Time,Rattus norvegicus [11],3 h and 6 h
same,ED50,Rattus norvegicus [12],0.24 mg/kg
CCOC(=O)[C@H](CCc1ccccc1)N[C@@H](C)C(=O)N1CCC[C@H]1C(=O)O,Change,Rattus norvegicus [3],-23.3 [middle of 4 runs]
same,Duration,Rattus norvegicus [4],>9 h
same,inhibition in vivo at 0.2 mg/kg,Rattus norvegicus [13],42.9%
same,inhibition in vivo at 0.5 mg/kg,Rattus norvegicus [14],50.5%
same,inhibition in vivo at 1 mg/kg,Rattus norvegicus [15],69.8%
same,ED50,Rattus norvegicus [16],0.3 mg/kg
same,Systolic blood pressure,Rattus norvegicus [7],193.3 mmHg
same,Systolic blood pressure,Rattus norvegicus [8],190.8 mmHg
same,Systolic blood pressure,Rattus norvegicus [9],192.9 mmHg
same,Systolic blood pressure,Rattus norvegicus [10],190 mmHg
same,Systolic blood pressure,Rattus norvegicus [17],165 mmHg
same,Systolic blood pressure,Rattus norvegicus [18],178.3 mmHg
same,Time,Rattus norvegicus [11],3 h and 6 h
same,Systolic blood pressure,Rattus norvegicus [19],168.6 mmHg
same,Systolic blood pressure,Rattus norvegicus [20],166.7 mmHg
C[C@H](N[C@@H](CCc1ccccc1)C(=O)O)C(=O)N1C(=O)N(C)C[C@H]1C(=O)O,inhibition in vivo at 0.01 mg/kg,Rattus norvegicus [1],62.4%
same,inhibition in vivo at 0.2 mg/kg,Rattus norvegicus [5],-7.2%
same,inhibition in vivo at 1 mg/kg,Rattus norvegicus [2],26.3%
C[C@H](N[C@@H](CCc1ccccc1)C(=O)O)C(=O)N1CCC[C@H]1C(=O)O [ENALAPRILAT ANHYDROUS],inhibition in vivo at 0.01 mg/kg,Rattus norvegicus [21],54.5%
